Laboratory results published in ChEMBL document CHEMBL1129630, “Synthesis and structure-activity relationships of retinoid X receptor selective diaryl sulfide analogs of retinoic acid” (J Med Chem, 1996).

Experiments:
[1] = biological target: T1, Retinoic acid receptor beta (Homo sapiens, UniProt P10826); experiment: Transcriptional activation of Retinoic acid receptor RAR beta; parameters: species or system Cercopithecidae
T1 sequence (P10826 whole entry): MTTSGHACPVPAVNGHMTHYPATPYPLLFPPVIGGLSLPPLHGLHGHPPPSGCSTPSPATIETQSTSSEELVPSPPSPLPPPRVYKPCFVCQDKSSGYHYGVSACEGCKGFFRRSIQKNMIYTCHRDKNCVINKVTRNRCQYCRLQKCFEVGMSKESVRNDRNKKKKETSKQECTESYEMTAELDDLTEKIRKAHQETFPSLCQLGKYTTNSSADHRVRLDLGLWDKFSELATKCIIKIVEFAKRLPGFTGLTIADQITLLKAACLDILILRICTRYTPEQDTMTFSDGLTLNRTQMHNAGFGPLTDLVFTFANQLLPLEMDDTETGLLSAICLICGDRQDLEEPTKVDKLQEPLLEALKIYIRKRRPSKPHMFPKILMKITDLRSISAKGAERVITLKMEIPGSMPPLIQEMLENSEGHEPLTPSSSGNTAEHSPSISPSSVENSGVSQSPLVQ
Summary of the method: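 CV-1 cells transiently cotransfected with the receptor construct and a reporter gene, with induced transcription measured. Activity is normalized to all-trans RA. EC50 is the concentration giving 50% of maximal observed response, from a single experiment in triplicate.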

[2] = biological target: T2, Retinoic acid receptor RXR-alpha (Homo sapiens, UniProt P19793); experiment: Transcriptional activation of Retinoid X receptor RXR alpha; parameters: species or system Cercopithecidae
T2 sequence (P19793 whole entry): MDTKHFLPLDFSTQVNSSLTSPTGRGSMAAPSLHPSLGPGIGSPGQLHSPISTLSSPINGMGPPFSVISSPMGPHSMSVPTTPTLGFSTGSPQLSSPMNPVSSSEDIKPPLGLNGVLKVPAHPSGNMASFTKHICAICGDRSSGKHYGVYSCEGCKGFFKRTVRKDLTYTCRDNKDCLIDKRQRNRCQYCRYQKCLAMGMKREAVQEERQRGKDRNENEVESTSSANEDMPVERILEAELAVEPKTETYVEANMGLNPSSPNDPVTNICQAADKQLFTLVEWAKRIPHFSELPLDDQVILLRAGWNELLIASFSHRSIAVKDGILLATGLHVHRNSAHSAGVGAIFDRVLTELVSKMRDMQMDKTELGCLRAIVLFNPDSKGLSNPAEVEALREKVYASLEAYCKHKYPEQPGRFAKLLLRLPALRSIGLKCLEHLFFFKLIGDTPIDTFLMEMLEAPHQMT
Summary of the method: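 Transient cotransfection of CV-1 cells with the receptor gene construct plus a reporter gene, read as induced transcription. Activity normalized to all-trans RA. EC50 taken as the concentration giving 50% of the maximal observed response. Single experiment, triplicate determinations.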

EC50 [1]: 570 nM | EC50 [2]: 770 nM
Structure (SMILES): CC1(C)CCC(C)(C)c2cc(Sc3ccc(C(=O)O)cc3)ccc21
